Calls of active or inactive are those of the source. The rule behind the calls is not given here. *1 amine or outer side, *2 acyl side, *3 side chain or, on linkers, in order; H or OH if unused. Where a SMILES comes first, the peptide text is derived from it. The star is where a group is joined. NH(CH2)3O(βDGlc) = OC[C@H]1O[C@@H](OCCCN*)[C@H](O)[C@@H](O)[C@@H]1O; Glutaryl = O=C(CCCC(=O)[*:2])[*:1]
How the values were obtained:
A549 [1] = assay: Induction of apoptosis in human A549 cells assessed as increase in caspase-3 activity at 15 uM measured after 24 hrs by Ac-DEVD-pNA substrate based assay relative to control; type: functional
Procedure, shortened: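 A549 cells treated 24 h with 15 µM peptide, or medium as control. Cells lysed, and supernatant incubated with Ac-DEVD-pNA (2 mM). Absorbance read at 405 nm; activity ratio expressed against blank control, n=3.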

A549 [2] = assay: Induction of mitochondrial membrane disruption in human A549 cells assessed as increase in cytochrome C level in cytoplasm at 15 uM measured after 24 hrs by immunofluorescence assay; type: functional, cell-based
Procedure, shortened: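 A549 cells given 15 µM peptide for 24 h, permeabilized 2 min with 0.5% Triton X-100 and blocked 30 min in 10% sheep serum/PBS. Anti-CytC (1:100) applied 2 h at RT, then fluorescent goat anti-mouse secondary (1:200) for 1 h. Confocal imaging; untreated cells served as control.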

A549 [3] = assay: Induction of apoptosis in human A549 cells assessed as late apoptotic cells at 8 uM measured after 4 hrs by Annexin V-FITC/propidium iodide staining-based flow cytometry (reference value: 3.61%); type: functional
Procedure, shortened: (§1)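 A549 cells grown 24 h, trypsinized, then resuspended in medium with 8 µM peptide for 4 h at 37 °C. Cells washed with cold PBS, stained with Annexin V-FITC/PI, and analysed by flow cytometry.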

A549 [4] = assay: Induction of apoptosis in human A549 cells assessed as necrotic cells at 8 uM measured after 4 hrs by Annexin V-FITC/propidium iodide staining-based flow cytometry (reference value: 0.51%); type: functional; procedure, shortened: as §1
A549 [5] = assay: Induction of morphological changes in human A549 cells assessed as cell shrinkage at 15 uM measured after 24 hrs by scanning electron microscopic analysis; type: functional, cell-based
A549 [6] = assay: Induction of morphological changes in human A549 cells assessed as disruption of cell membrane at 15 uM measured after 24 hrs by scanning electron microscopic analysis; type: functional, cell-based
Procedure, shortened: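 A549 cells pre-seeded on mica sheets for 24 h at 37°C, then exposed to 15 μM peptide for 24 h at 37°C. Cells were PBS-washed twice, fixed in 4% paraformaldehyde for 15 min, dehydrated through graded ethanol and imaged by SEM at 15 kV. Untreated cells served as control.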

[7] = molecular target: T1, Solute carrier family 2, facilitated glucose transporter member 1 (Homo sapiens) (UniProt P11166); assay: Binding affinity to GLUT1 in human A549 cells assessed as cytotoxicity by measuring LDH release at 12.5 uM measured after 2 hrs relative to control; type: cell-based
T1 sequence (whole entry): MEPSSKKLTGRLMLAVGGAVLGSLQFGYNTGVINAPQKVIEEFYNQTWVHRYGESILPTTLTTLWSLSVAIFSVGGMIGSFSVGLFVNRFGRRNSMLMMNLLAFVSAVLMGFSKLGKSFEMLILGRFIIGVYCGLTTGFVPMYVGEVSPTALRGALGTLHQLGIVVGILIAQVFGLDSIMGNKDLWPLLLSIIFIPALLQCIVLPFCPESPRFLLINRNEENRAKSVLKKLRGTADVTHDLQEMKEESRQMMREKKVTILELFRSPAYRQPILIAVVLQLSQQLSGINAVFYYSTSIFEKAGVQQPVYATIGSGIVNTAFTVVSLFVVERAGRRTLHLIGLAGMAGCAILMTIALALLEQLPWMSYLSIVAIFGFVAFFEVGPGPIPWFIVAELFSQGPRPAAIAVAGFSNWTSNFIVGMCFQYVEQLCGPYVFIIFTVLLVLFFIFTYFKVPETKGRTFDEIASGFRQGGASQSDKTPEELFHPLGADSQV
Procedure, shortened: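 A549 cells at 2×10^3/well, allowed to adhere overnight, then exposed to peptide over a concentration series for 2 h. LDH release measured with a kit, absorbance at 490 nm. 1% Triton X-100 taken as 100% release; n=3.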

A549 [8] = assay: Induction of morphological changes in 3D spheroids of human A549 cells assessed as cell shrinkage at 30 uM treated every 2 days for 6 days measured every 3 days during compound dosing by microscopic analysis; type: functional, cell-based
Procedure, shortened: (§2)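 A549 3D spheroids, one per well, in 10% medium with peptide at 30 µM final. Dosed at day 0, then re-added at days 2 and 4, for 6 days total. Spheroids washed thrice, then imaged and sized at days 0, 3 and 6. Viability read by CCK-8.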

[9] = molecular target: T1, Solute carrier family 2, facilitated glucose transporter member 1 (Homo sapiens); assay: Binding affinity to GLUT1 in 3D spheroids of human A549 cells assessed as cytotoxicity by measuring reduction in cell viability at 30 uM treated every 2 days for 6 days by CCK8 assay; type: cell-based; procedure, shortened: as §2
[10] = molecular target: T1, Solute carrier family 2, facilitated glucose transporter member 1 (Homo sapiens); assay: Binding affinity to GLUT1 in human A549 cells harboring luciferase gene assessed as cytotoxicity by measuring reduction in cell viability after 24 hrs by CCK8 assay; type: cell-based
[11] = Drug uptake in spleen of Balb/c nu/nu mouse xenografted with human A549 cells expressing luciferase gene at 9 mg/kg, ip measured after 6 hrs by fluorescence assay; type: ADME, organism-based; conditions: in vivo
[12] = Drug uptake in spleen of Balb/c nu/nu mouse xenografted with human A549 cells expressing luciferase gene at 3 mg/kg administered intratumorally measured after 6 hrs by fluorescence assay; type: ADME, organism-based; conditions: in vivo, other
[13] = Drug uptake in liver of Balb/c nu/nu mouse xenografted with human A549 cells expressing luciferase gene at 3 mg/kg administered intratumorally measured after 6 hrs by fluorescence assay; type: ADME, organism-based; conditions: in vivo, other
[14] = Drug uptake in heart of Balb/c nu/nu mouse xenografted with human A549 cells expressing luciferase gene at 3 mg/kg administered intratumorally measured after 6 hrs by fluorescence assay; type: ADME, organism-based; conditions: in vivo, other
A549 [15] = assay: Antitumor activity against human A549 cells expressing luciferase gene xenografted in Balb/c nu/nu mouse assessed as tumor growth inhibition at 9 mg/kg, ip administered every 2 days for seven times measured on day 14 by bioluminescent imaging analysis; type: functional, organism-based
Procedure, shortened: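 Male BALB/c nu/nu mice, 4-6 weeks old, carrying subcutaneous A549-luciferase xenografts in the right back. Dosing started when tumors reached 100-200 mm³ (day 0), five per group. Peptide was given at 9 mg/kg i.p. in 200 µL every other day for 7 doses; PBS served as control. Bioluminescent imaging on day 14; tumor size and body weight tracked. Tumors fixed in paraformaldehyde, paraffin-sectioned, TUNEL-stained.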

A549 [16] = assay: Antitumor activity against human A549 cells expressing luciferase gene xenografted in Balb/c nu/nu mouse assessed as tumor growth inhibition at 3 mg/kg administered intratumorally every 3 days for four times measured on day 12 by bioluminescent imaging analysis; type: functional, organism-based
Procedure, shortened: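 Male BALB/c nu/nu mice, 4-6 weeks old, with subcutaneous A549-luciferase xenografts. Treatment began when tumors reached 100-200 mm³, five per group. Peptide was injected intratumorally at 3 mg/kg in 100 µL every 3 days for 4 doses; 100 µL PBS was the control. Bioluminescent imaging on day 12, with tumor size and body weight monitored.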

[17] = Toxicity in Balb/c nu/nu mouse xenografted with human A549 cells expressing luciferase gene assessed as change in body weight at 9 mg/kg, ip administered every 2 days for seven times measured on day 14; type: organism-based; conditions: in vivo, 48 h
Procedure, shortened: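 Male BALB/c nu/nu mice, 4–6 weeks old, carrying subcutaneous A549-luciferase tumours (right back, cells in sterile PBS), dosed at a tumour size of 100–200 mm³; five per group, PBS controls. Two regimens: 9 mg/kg i.p. (200 µL) every other day ×7, ended day 14; or 3 mg/kg intratumoral (100 µL) every 3 days ×4, ended day 12. Body weight was monitored throughout.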

Row | Drug uptake [11] | Drug uptake [12] | Drug uptake [13] | Drug uptake [14] | SMILES | fold change (FC) (A549 [1]) | Activity (A549 [2]) | Activity (A549 [3]) | Activity (A549 [4]) | Activity (A549 [5]) | Activity (A549 [6]) | Activity [7] | Activity (A549 [8]) | Activity [9] | Activity [10] | TGI (A549 [15]) | TGI (A549 [16]) | Activity [17]
1 | Active | Active | Active | Active | CC[C@H](C)[C@H](NC(=O)[C@H](Cc1ccccc1)NC(=O)[C@H](CCCNC(=N)N)NC(=O)[C@H](C)NC(=O)[C@@H](NC(=O)[C@H](CO)NC(=O)[C@H](CCCNC(=N)N)NC(=O)[C@H](CCSC)NC(=O)[C@H](C)NC(=O)[C@H](CCCNC(=N)N)NC(=O)[C@H](Cc1ccccc1)NC(=O)[C@H](Cc1c[nH]c2ccccc12)NC(=O)CNC(=O)[C@@H](N)CCCNC(=N)N)[C@@H](C)CC)C(=O)N[C@@H](C)C(=O)N[C@@H](CCCNC(=N)N)C(=O)N[C@@H](CCC(=O)O)C(=O)N[C@@H](CCCNC(=N)N)C(=O)N[C@@H](CC(C)C)C(=O)N[C@@H](CCCNC(=N)N)C(=O)N[C@@H](CCC(=O)O)C(=O)N[C@@H](Cc1cnc[nH]1)C(=O)N[C@@H](CC(C)C)C(=O)O (H-RGWFRAMRSIARFIARERLREHL-OH) | 1.5 | Active | 9.87% | 0.75% | Active | Active | > 30% | Active | Active | Active | Active | Active | Non-Toxic
2 | Active | Active | Active | Active | CC[C@H](C)[C@H](NC(=O)[C@H](Cc1ccccc1)NC(=O)[C@H](CCCNC(=N)N)NC(=O)[C@H](C)NC(=O)[C@@H](NC(=O)[C@H](CO)NC(=O)[C@H](CCCNC(=N)N)NC(=O)[C@H](CCSC)NC(=O)[C@H](C)NC(=O)[C@H](CCCNC(=N)N)NC(=O)[C@H](Cc1ccccc1)NC(=O)[C@H](Cc1c[nH]c2ccccc12)NC(=O)CNC(=O)[C@H](CCCNC(=N)N)NC(=O)CCCC(=O)NCCCO[C@@H]1O[C@H](CO)[C@@H](O)[C@H](O)[C@H]1O)[C@@H](C)CC)C(=O)N[C@@H](C)C(=O)N[C@@H](CCCNC(=N)N)C(=O)N[C@@H](CCC(=O)O)C(=O)N[C@@H](CCCNC(=N)N)C(=O)N[C@@H](CC(C)C)C(=O)N[C@@H](CCCNC(=N)N)C(=O)N[C@@H](CCC(=O)O)C(=O)N[C@@H](Cc1cnc[nH]1)C(=O)N[C@@H](CC(C)C)C(=O)O ({NH(CH2)3O(βDGlc)-Glutaryl}-RGWFRAMRSIARFIARERLREHL-OH) | 1.5 | Active | 38.49% | 0.57% | Active | Active | > 30% | Active | Active | Active | Active | Active | Non-Toxic

— ChEMBL document CHEMBL4334452, “Monosaccharide Analogues of Anticancer Peptide R-Lycosin-I: Role of Monosaccharide Conjugation in Complexation and the Potential of Lung Cancer Targeting and Therapy” (J Med Chem, 2019)
